ChEMBL document CHEMBL1140336, “Synthesis, structure-activity relationships, and biological evaluation of fatty alcohol phosphates as lysophosphatidic acid receptor ligands, activators of PPARgamma, and inhibitors of autotaxin” (J Med Chem, 2005)

Tests used:
[1] = molecular target: T1, Lysophosphatidic acid receptor 1 (Homo sapiens, UniProt Q92633); assay: (§1) Inhibition of LPA-induced calcium transients in RH7777 rat hepatoma cells expressing LPA1 receptor; No effect; assay type: functional, cell-based
T1 sequence (Q92633 whole entry): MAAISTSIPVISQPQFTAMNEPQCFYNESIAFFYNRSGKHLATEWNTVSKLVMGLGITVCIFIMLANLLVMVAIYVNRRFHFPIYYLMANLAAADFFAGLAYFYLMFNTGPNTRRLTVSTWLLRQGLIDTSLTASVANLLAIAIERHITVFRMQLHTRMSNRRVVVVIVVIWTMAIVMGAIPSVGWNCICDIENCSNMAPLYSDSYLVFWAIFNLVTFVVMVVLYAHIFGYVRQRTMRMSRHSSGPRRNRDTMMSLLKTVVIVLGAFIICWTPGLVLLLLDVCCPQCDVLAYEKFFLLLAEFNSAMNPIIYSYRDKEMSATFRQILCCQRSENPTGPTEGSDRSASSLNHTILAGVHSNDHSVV
In short: (§2)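 Fura-2 Ca2+ assay. RH7777 cells stably expressing LPA1, LPA2 or LPA3, or PC-3 cells (endogenous LPA1-3), seeded at 50000 cells/well on poly-D-lysine and grown overnight. Serum-starved in modified Krebs, pH 7.4, for 6-8 h (PC-3: 12 h), then Fura-2 AM loaded for 35 min. Compound added at 15 s; wells read 80-120 s. Transient taken as peak minus baseline 340/380 ratio. Antagonism: LPA 18:1 coapplied; highest concentration 30 μM.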

[2] = molecular target: T1, Lysophosphatidic acid receptor 1; assay: as §1; assay type: functional, cell-based; remark: listed apart in the source
[3] = molecular target: T2, Lysophosphatidic acid receptor 2 (Homo sapiens, UniProt Q9HBW0); assay: Inhibition of LPA-induced calcium transients in RH7777 rat hepatoma cells expressing LPA2 receptor; No effect; assay type: functional, cell-based; in short: as §2
T2 sequence (Q9HBW0 whole entry): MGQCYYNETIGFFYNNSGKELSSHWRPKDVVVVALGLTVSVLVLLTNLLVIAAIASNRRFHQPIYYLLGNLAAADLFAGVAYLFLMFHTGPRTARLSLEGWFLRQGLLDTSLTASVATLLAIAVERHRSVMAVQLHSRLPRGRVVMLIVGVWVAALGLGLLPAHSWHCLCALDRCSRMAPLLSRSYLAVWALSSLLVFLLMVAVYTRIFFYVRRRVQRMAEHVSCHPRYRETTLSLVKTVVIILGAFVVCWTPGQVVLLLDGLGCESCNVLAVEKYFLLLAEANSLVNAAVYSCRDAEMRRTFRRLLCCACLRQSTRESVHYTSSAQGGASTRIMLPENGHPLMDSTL

[4] = Inhibition of LPA expressed in PC-3 cells; No effect; assay type: functional, cell-based, Homo sapiens; in short: as §2
[5] = molecular target: T3, Lysophosphatidic acid receptor 3 (Homo sapiens, UniProt Q9UBY5); assay: Inhibition of LPA-induced calcium transients in RH7777 rat hepatoma cells expressing LPA3 receptor; No effect; assay type: functional, cell-based; in short: as §2
T3 sequence (Q9UBY5 whole entry): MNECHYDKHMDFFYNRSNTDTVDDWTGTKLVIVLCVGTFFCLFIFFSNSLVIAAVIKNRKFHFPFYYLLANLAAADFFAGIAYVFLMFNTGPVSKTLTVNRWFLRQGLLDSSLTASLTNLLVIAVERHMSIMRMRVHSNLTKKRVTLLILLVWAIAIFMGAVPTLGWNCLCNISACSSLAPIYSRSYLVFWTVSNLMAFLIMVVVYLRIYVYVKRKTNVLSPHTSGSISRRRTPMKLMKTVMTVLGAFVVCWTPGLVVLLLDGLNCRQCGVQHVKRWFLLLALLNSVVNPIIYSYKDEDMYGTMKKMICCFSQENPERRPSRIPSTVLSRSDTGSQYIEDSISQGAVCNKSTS

[6] = Inhibition of LPA-induced calcium transients in PC-3 cells; No effect; assay type: functional, cell-based, Homo sapiens; in short: as §2
[7] = molecular target: T2, Lysophosphatidic acid receptor 2; assay: Binding affinity for Lysophosphatidic acid receptor 2 expressed in RH7777 rat hepatoma cells; assay type: cell-based
[8] = molecular target: T1, Lysophosphatidic acid receptor 1; assay: Binding affinity for Lysophosphatidic acid receptor 1 expressed in RH7777 rat hepatoma cells; assay type: cell-based; in short: as §2
[9] = molecular target: T3, Lysophosphatidic acid receptor 3; assay: Binding affinity for Lysophosphatidic acid receptor 3 expressed in RH7777 rat hepatoma cells; assay type: cell-based; in short: as §2
[10] = molecular target: T1, Lysophosphatidic acid receptor 1; assay: (§3) Inhibition of LPA-induced calcium transients in RH7777 rat hepatoma cells expressing LPA1 receptor; assay type: functional, cell-based; in short: as §2
[11] = molecular target: T3, Lysophosphatidic acid receptor 3; assay: (§4) Inhibition of LPA-induced calcium transients in RH7777 rat hepatoma cells expressing LPA3 receptor; assay type: functional, cell-based; in short: as §2
[12] = Inhibition of LPA-induced calcium transients in PC-3 cells; assay type: functional, cell-based, Homo sapiens; settings: Homo sapiens, PC-3; read-out: IC50
In short: (§5)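 PC-3 human prostate cancer cells, which express LPA1-3 endogenously, 50000 cells/well. Serum-starved 12 h in modified Krebs, loaded with Fura-2 AM, read in a FlexStation. Ca2+ transient = 340/380 ratio peak minus baseline. Agonism (Emax as % of maximal LPA 18:1 response) and inhibition of LPA-induced transients were measured.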

[13] = Binding affinity for Lysophosphatidic acid receptor in PC-3 cells; assay type: cell-based, Homo sapiens; in short: as §2
Homo sapiens [14] = species: Homo sapiens; assay: (§6) Concentration of compound (after 5 min of addition) that induce LPA expressed in human platelets; assay type: functional
In short: (§7)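 Washed human platelets, aspirin-treated and isolated with apyrase, at 4 × 10^5/μL in HEPES buffer pH 7.4, stirred at 37 °C. Lipids given as BSA complexes (4:1). Shape change read as the fall in light transmission in an aggregometer. […] Mean ± SD across different donors.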

[15] = molecular target: T2, Lysophosphatidic acid receptor 2; assay: (§8) Inhibition of LPA-induced calcium transients in RH7777 rat hepatoma cells expressing LPA2 receptor; assay type: functional, cell-based; in short: as §2
Homo sapiens [16] = species: Homo sapiens; assay: Maximal shape change of human platelets induced by the compound; assay type: functional; in short: as §7
Homo sapiens [17] = species: Homo sapiens; assay: Inhibitory concentration of compound (after 5 min of incubation) against LPA human platelets
[18] = molecular target: T1, Lysophosphatidic acid receptor 1; assay: Inhibition of LPA-induced calcium transients in RH7777 rat hepatoma cells expressing LPA1 receptor; Not effect; assay type: functional, cell-based; in short: as §2
Homo sapiens [19] = species: Homo sapiens; assay: as §6; assay type: functional; remark: listed apart in the source
[20] = molecular target: T2, Lysophosphatidic acid receptor 2; assay: as §8; assay type: functional, cell-based; remark: listed apart in the source
[21] = Percent maximal efficacy in PC-3 cells; assay type: functional, Homo sapiens; in short: as §5
PC-3 = assay: Inhibitory concentration against LPA expressed in PC-3 cells; Weak antagonist; assay type: functional, cell-based, Homo sapiens; in short: as §2
[22] = molecular target: T1, Lysophosphatidic acid receptor 1; assay: as §3; assay type: functional, cell-based; remark: listed apart in the source
[23] = molecular target: T3, Lysophosphatidic acid receptor 3; assay: as §4; assay type: functional, cell-based; remark: listed apart in the source
[24] = molecular target: T1, Lysophosphatidic acid receptor 1; assay: Maximal efficacy in induction of [Ca2+] transients in RH7777 rat hepatoma cells expressing LPA1 receptor; assay type: functional, cell-based
In short: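 Agonist mode in RH7777 cells stably expressing the named LPA receptor, serum-starved 6-8 h, Fura-2 AM loaded. Increasing compound concentrations were added alone and the Ca2+ transient was read as the 340/380 ratio peak minus baseline. Emax = compound maximal response as a percentage of the LPA 18:1 maximal response.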

[25] = molecular target: T2, Lysophosphatidic acid receptor 2; assay: Inhibition of LPA-induced calcium transients in RH7777 rat hepatoma cells expressing LPA2 receptor;No effect; assay type: functional, cell-based; in short: as §2

SMILES | EC50 [1] | EC50 [3] | IC50 [3] | EC50 [5] | Ki [9] | IC50 [10] | IC50 [11] | IC50 (Homo sapiens [17]) | IC50 [2] | IC50 [12] | Ki [13] | Emax (Homo sapiens [16]) | Emax [21] | further results
Cc1noc(-c2ccc(CSCCC(=O)O)cc2)c1NC(=O)OC(C)c1ccccc1Cl (stereo not given) | Not Active | Not Active | Not Active | Not Active | 0.148 µM | 0.762 µM | 0.301 µM |  |  | 3.38 µM | 1.74 µM |  |  | Ki ([7]; rh7777): Not Active; Ki [8]: 0.425 µM
CC/C=C/CCCCCCCCOP(=O)(O)O | Not Active |  | Not Active | Not Active | 0.027 µM | > 10 µM | 0.032 µM | 0.7 µM |  | 0.916 µM | 0.39 µM | 89% |  | EC50 (Homo sapiens [14]): 1.5 µM; EC50 [15]: 0.717 µM
CCCCCCCC(=O)OC[C@H](COP(=O)(O)OP(=O)(O)O)OC(=O)CCCCCCC |  | Not Active | Not Active | Not Active | 0.202 µM | 5.5 µM | 0.454 µM |  |  |  |  |  |  | Ki [8]: 4.3 µM; EC50 [18]: Not Active
CC/C=C/CCCCCCCCOP(O)(O)=S | Not Active |  | Not Active | Not Active | 0.014 µM |  | 0.027 µM | 0.7 µM | Not Active | 2.97 µM | 1.46 µM | 73% | 27% | EC50 (Homo sapiens [19]): 1 µM; EC50 [20]: 0.677 µM
CCCCC/C=C/CCCOP(=O)(O)O | Not Active |  | Not Active | Not Active | 0.37 µM | > 10 µM | 0.83 µM |  |  | 1.3 µM | 0.735 µM |  |  | EC50 [15]: > 10 µM
CCCCCCCC/C=C/CCCCCCCCOP(O)(O)=S |  |  | Not Active |  |  |  |  | 0.018 µM | Not Active |  |  | 1.12% | 30% | EC50 (Homo sapiens [14]): 0.016 µM; EC50 [22]: 0.193 µM; EC50 [23]: 0.546 µM; IC50 [5]: Not Active; EC50 [20]: 0.244 µM

More lines, main results first:

EC50 [1] | EC50 [3] | IC50 [3] | EC50 [5] | Ki [9] | IC50 [10] | IC50 [11] | IC50 (Homo sapiens [17]) | SMILES | IC50 [2] | IC50 [12] | Ki [13] | Emax (Homo sapiens [16]) | Emax [21] | further results
Not Active | Not Active | Not Active | Not Active |  |  |  |  | CCCCCCCCCCCCCCCCCCP(=O)(O)O | Not Active |  |  |  |  | IC50 [4]: Not Active; IC50 [5]: Not Active; EC50 [6]: Not Active
Not Active |  | Not Active | Not Active | 2.33 µM |  | 5.57 µM |  | CCCCCCCCCCCCCCCC(=O)N[C@@H](Cc1ccc(OP(=O)(O)O)cc1)C(=O)O | Not Active |  |  |  | 25% | EC50 [20]: ~11 µM; IC50 (PC-3): Partial antagonist
 | Not Active | Not Active |  |  |  |  |  | CCCCCCCCCCCCCCCC(=O)N[C@@H](COP(=O)(O)O)C(=O)O |  |  |  |  | 42% | EC50 [22]: 1.85 µM; EC50 [23]: 1.6 µM; IC50 [5]: Not Active; Emax [24]: 100%
Not Active | Not Active |  | Not Active | 1.12 µM | ~10 µM | 3.1 µM | 33 µM | CCCCCCCCCCCCCCP(=O)(O)O |  | 9.67 µM | 4.62 µM | 0% |  | Ki ([7]; read-out: Ki): 3.55 µM; IC50 [15]: 5.5 µM
Not Active | Not Active |  | Not Active | 0.211 µM | 2.3 µM | 0.422 µM | 0.42 µM | CCCCCCCCCCCCCCOP(=O)(O)O [PHOSPHORIC ACID MONOTETRADECYL ESTER] |  |  |  | 87% |  | Ki [8]: 1.08 µM; EC50 (Homo sapiens [14]): 0.43 µM; IC50 [25]: Not Active
